In the library only some 1% were active in any assay of this set; here they are far more common.
Yeast eIF2B = eIF2B (yeast) activity modulation. AID 688. inhibition, % at 25 µM (by protocol). S. cerevisiae eIF2B-epsilon R284H, GCN4-lacZ luminescence. hit rate 0.91% among 27,000;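 active = mutant luminescence inhibited past about 50% while wild type luminescence and mutant growth stay under set limits, limit read from the data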
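Times: 16 h growth with compound at 30 °C, 90 min Beta-Glo step; Assay system: yeast eIF2B-epsilon R284H mutant carrying GCN4–beta-galactosidase fusion; Measure: % inhibition of reporter signal and growth versus controls; Dosing: one concentration, 25 µM, 0.25% DMSO; Buffer or medium: YPD yeast growth medium; Measured by: Beta-Glo luminescence plus absorbance at 595 nm.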
Yeast growth tox = Compounds toxic to wild-type S. cerevisiae growth | A595 turbidity, 16 h | growth inhibition, % at 25 µM (by protocol) | hit rate 0.3% among 30,000 | AID 685;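 active = mutant and wild-type yeast strains alike exhibit over 30% growth inhibition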;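 also: 0% = untreated cell controls and 100% = YPD media blanks without cells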
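Schedule: 16 h growth with compound, 30 °C. System: yeast, wild-type or eIF2Bepsilon-R284H mutant. Doses: one dose, 25 µM compound[…]. Buffer or medium: YPD. Signal: turbidity measured as absorbance at 595 nm. Read-out basis: growth inhibition (%) versus cell controls and blanks.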
The depositor's hits bear a star; ! = not active in a repeat.

CCOC(=O)CC1=NC(=O)CS1 was read as Yeast eIF2B 64* and Yeast growth tox 3.
For CCCCCc1c(O)nc(SCC(=O)O)[nH]c1=O the results were Yeast eIF2B 17 and Yeast growth tox -6.
Screening O=C(c1ccc(Cl)cc1)c1cnc2ccccn12 returned Yeast eIF2B 25 and Yeast growth tox 21.
`CC1CCCCN1C(=O)CN1C(=O)CN(C)C(=O)c2ccccc21` (centres undefined) gave Yeast eIF2B 8 and Yeast growth tox -1.
`COC(=O)c1cc2ccccc2oc1=O` gave Yeast eIF2B 23 and Yeast growth tox 5.
`CCOC(=O)N1CCN(C(=S)NCCOC)CC1` gave Yeast eIF2B 28 and Yeast growth tox 9.
For O=C(O)CCC(=O)N1CCN(c2cccc(Cl)c2)CC1 the results were Yeast eIF2B 35 and Yeast growth tox -2.
CCOC(=O)CSc1nc2ccccc2n1CC(=O)NC(C)(C)C was read as Yeast eIF2B 18 and Yeast growth tox 15.
O=C(Nc1ccc(N2CCOCC2)cc1)c1ccncc1 was read as Yeast eIF2B -13.
For Nc1ccc(C(=O)OCc2nc3c(ccc4ccccc43)[nH]2)cc1 the results were Yeast eIF2B 27.
Screening Cc1cccc(-c2nnc(SCC#N)n2Cc2ccccc2)c1 returned Yeast eIF2B 64* and Yeast growth tox -15.
Screening Cc1nn(C(C)c2n[nH]c(=S)n2-c2cccc(Cl)c2)c(C)c1[N+](=O)[O-] (centres undefined) returned Yeast eIF2B -12 and Yeast growth tox 16.
Screening CCN(CC)CCNC(=O)Cn1nc(-c2ccccc2)c2ccccc2c1=O returned Yeast eIF2B 24 and Yeast growth tox -22.
For NC(=O)C1CCN(C(=O)c2ccco2)CC1 the results were Yeast eIF2B -23.
For CCCc1nccn1S(=O)(=O)c1cc(OC)ccc1OC the results were Yeast eIF2B 20 and Yeast growth tox 13.
COC(=O)c1sccc1NC(=O)Cn1cnc2c1c(=O)n(C)c(=O)n2C was read as Yeast growth tox -2.
For Clc1cccc2sc(-c3nnc(-c4ccccc4)o3)c(Cl)c12 the results were Yeast eIF2B -14 and Yeast growth tox 9.
O=C(Nc1nc(-c2ccc(S(=O)(=O)N3CCCCCC3)cc2)cs1)c1cccs1 was read as Yeast eIF2B 60* and Yeast growth tox -5.
For CCC(C)NS(=O)(=O)c1ccc(S(=O)(=O)N2CCCC3(CCCCC3)C2)cc1 (centres undefined) the results were Yeast eIF2B 15 and Yeast growth tox 9.
`Cn1c(/C(C#N)=C(\O)CN2CCN(Cc3ccccc3)CC2)nc2ccccc21` gave Yeast eIF2B 64* and Yeast growth tox -15.
COc1cc(-c2noc(CCCC(=O)NCc3ccccc3)n2)cc(OC)c1OC was read as Yeast growth tox 6.
Screening CCOC(=O)COc1ccc(S(=O)(=O)N2CCN(C(=O)OCC)CC2)cc1 returned Yeast eIF2B 11 and Yeast growth tox 9.
Screening Cc1ccc2nc3sc(C(=O)N4CCOCC4)c(N)c3cc2c1 returned Yeast growth tox -4.
CCCCSc1nc2sc3c(c2c(=O)[nH]1)CCC3 was read as Yeast eIF2B 16 and Yeast growth tox -20.
For COc1ccc(NC(=O)CSc2nnc(Cc3cccn3C)n2-c2ccc(C)cc2)cc1OC the results were Yeast eIF2B 12 and Yeast growth tox -1.
O=C(Nc1nnc(C2CC2)s1)C1Cc2ccccc2CN1S(=O)(=O)c1ccccc1F (centres undefined) was read as Yeast eIF2B 29 and Yeast growth tox -13.
CCCOCC1CC2(CC(C)(c3csc(N)n3)OC2=O)C(=O)O1 (centres undefined) was read as Yeast eIF2B 61*.
Cc1cc(C(=O)Nc2nnc(C3CCCCC3)s2)no1 was read as Yeast eIF2B 51* and Yeast growth tox -1.
`Cc1cc2n(n1)SC(Nc1ccccc1)N2` (centres undefined) gave Yeast eIF2B 55*.
Screening CCCOc1ccc2ccccc2c1/C=N/n1c(C)nnc1-n1nc(C)cc1C returned Yeast eIF2B 16 and Yeast growth tox 29.
`Cc1cnc(NC(=O)CN(C)S(=O)(=O)c2ccc(Cl)cc2)s1` gave Yeast eIF2B 54* and Yeast growth tox -13.
`COc1ccc(NC(=O)C(=O)NCCN2CCN(C(=O)c3cccs3)CC2)cc1` gave Yeast eIF2B 52* and Yeast growth tox -23.
`CCOc1cc(-c2nc(-c3ccc(C)nc3OCC)no2)cc(OCC)c1OCC` gave Yeast eIF2B 56*.
For N/C(=N\OC(=O)c1ccccc1Cl)c1cccnc1 the results were Yeast eIF2B 31 and Yeast growth tox 6.
`CN(CCC(=O)Nc1ccc(Br)cc1)Cc1ccccc1` gave Yeast growth tox 3.
For COC(=O)Cn1c2ccc(OC)cc2c2nc3ccccc3nc21 the results were Yeast eIF2B 53* and Yeast growth tox -7.
